For this assay, the system named is Staphylococcus aureus. The assay is described as follows: Antimicrobial activity against vancomycin-resistant Staphylococcus aureus 509 Michigan after 14 passages by multi-step resistance selection technique. The format is functional. The method in brief: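 Multistep selection: 10 S. aureus strains (8 MRSA incl. two VRSA, two VISA; 2 MSSA) serially passaged daily at subinhibitory concentrations of each antimicrobial; MICs of mutants retested and compared with parent; clone identity versus parent confirmed by pulsed-field gel electrophoresis at study end.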

One may read the MIC as the lowest concentration that inhibits growth of the organism. Low values mean greater potency, high ones weaker potency. For the compound `Cc1c(N)cccc1Cn1ccc(OCCc2cccs2)cc1=O` [CG-400549], the minimal inhibitory concentration (MIC) was above 64 µg/mL.

(Values after ChEMBL document CHEMBL1137665, “Antistaphylococcal activity of CG400549, a new experimental FabI inhibitor, compared with that of other agents” (2007).)
